Reference: ChEMBL document CHEMBL5360562 (Eur J Med Chem, 2023)
Converted amounts (≈) assume the structure as drawn.

Assays:
Acinetobacter baumannii [1] = test: Potentiation of Clarithromycin antibacterial activity against Acinetobacter baumannii AB5075 assessed as clarithromycin MIC at 7.5 uM incubated for 16 hrs by broth microdilution method; assay type: functional
[2] = Metabolic stability in human liver microsomes assessed as parent compound remaining in presence of NADPH measured at 1 hr by UV-UPLC analysis; assay type: ADME, Microsome
[3] = Antiproliferative against human HepG2 cells assessed as reduction in cell viability incubated for 24 hrs by XTT assay; assay type: toxicity, cell-based
Acinetobacter baumannii [4] = test: Potentiation of Clarithromycin antibacterial activity against Acinetobacter baumannii AB5075 assessed as clarithromycin MIC at 5 uM incubated for 16 hrs by broth microdilution method; assay type: functional
[5] = Therapeutic index, ratio of IC50 for antiproliferative against human HepG2 cells assessed as reduction in cell viability to MIC for potentiation of Clarithromycin antibacterial activity against Acinetobacter baumannii […] assessed as clarithromycin MIC; assay type: toxicity, cell-based; settings: read-out: TI
Acinetobacter baumannii [6] = test: Potentiation of Clarithromycin antibacterial activity against Acinetobacter baumannii AB5075 assessed as fold reduction in clarithromycin MIC at 5 uM incubated for 16 hrs by broth microdilution method; assay type: functional
Method in brief: (§1)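 Checkerboard-style potentiation by broth microdilution. 6 h day cultures in CAMHB diluted to 5×10^5 CFU/mL. Adjuvant added from 10 mM DMSO stock at fixed concentration throughout. […] Controls: antibiotic alone, adjuvant alone, media only. Incubated stationary at 37 °C for 16 h. MIC is lowest concentration with no visible growth; fold reduction taken against the antibiotic-alone lane.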

Acinetobacter baumannii [7] = test: Antibacterial activity against Acinetobacter baumannii AB5075 assessed as reduction in bacterial growth incubated for 16 hrs by broth microdilution method; assay type: functional
[8] = Stability of compound in human plasma assessed as parent compound remaining measured at 4 hrs; assay type: ADME, cell-free
Method in brief: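 Compound at 20 μM final in human plasma (from 10 mM DMSO stock), 37 °C; aliquots at 0, 30, 60, 120, 240 min quenched in internal standard in 1:1 ACN/MeOH, centrifuged, supernatant analysed by UPLC-MRM. Peak-area ratio to internal standard expressed as % parent remaining relative to 0 min; half-life calculated.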

Acinetobacter baumannii [9] = test: Potentiation of Clarithromycin antibacterial activity against Acinetobacter baumannii AB5075 assessed as clarithromycin MIC at 15 uM incubated for 16 hrs by broth microdilution method; assay type: functional
Acinetobacter baumannii [10] = test: Potentiation of Clarithromycin antibacterial activity against Acinetobacter baumannii AB5075 assessed as fold reduction in clarithromycin MIC at 7.5 uM incubated for 16 hrs by broth microdilution method; assay type: functional; method in brief: as §1
Acinetobacter baumannii [11] = test: Potentiation of Clarithromycin antibacterial activity against Acinetobacter baumannii AB5075 assessed as fold reduction in clarithromycin MIC at 15 uM incubated for 16 hrs by broth microdilution method; assay type: functional
Acinetobacter baumannii [12] = test: Potentiation of erythromycin antibacterial activity against Acinetobacter baumannii AB5075 assessed as erythromycin MIC at 20 uM incubated for 16 hrs by broth microdilution method; assay type: functional
Acinetobacter baumannii [13] = test: Potentiation of Clarithromycin antibacterial activity against Acinetobacter baumannii AB5674 assessed as clarithromycin MIC at 10 uM incubated for 16 hrs by broth microdilution method; assay type: functional
Acinetobacter baumannii [14] = test: Potentiation of rifampicin antibacterial activity against Acinetobacter baumannii AB5075 assessed as rifampicin MIC at 20 uM incubated for 16 hrs by broth microdilution method; assay type: functional
Acinetobacter baumannii [15] = test: Potentiation of Clarithromycin antibacterial activity against Acinetobacter baumannii AB3560 assessed as clarithromycin MIC at 10 uM incubated for 16 hrs by broth microdilution method; assay type: functional
Acinetobacter baumannii [16] = test: Potentiation of erythromycin antibacterial activity against Acinetobacter baumannii AB5075 assessed as erythromycin MIC at 7.5 uM incubated for 16 hrs by broth microdilution method; assay type: functional
Acinetobacter baumannii [17] = test: Potentiation of Clarithromycin antibacterial activity against Acinetobacter baumannii AB5711 assessed as clarithromycin MIC at 10 uM incubated for 16 hrs by broth microdilution method; assay type: functional
Acinetobacter baumannii [18] = test: Potentiation of Clarithromycin antibacterial activity against Acinetobacter baumannii AB5075 assessed as fold reduction in clarithromycin MIC at 1.5 uM incubated for 16 hrs by broth microdilution method; assay type: functional
Acinetobacter baumannii [19] = test: Potentiation of rifampicin antibacterial activity against Acinetobacter baumannii AB5075 assessed as rifampicin MIC at 5 uM incubated for 16 hrs by broth microdilution method; assay type: functional
Method in brief: (§2)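 A. baumannii AB5075 6 h day cultures in CAMHB subcultured to 5×10^5 CFU/mL; adjuvant added from 10 mM DMSO stock at fixed concentration, then rifampicin (DMSO) twofold serially diluted in adjuvant-containing broth. Antibiotic-alone and adjuvant-alone control lanes.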

Acinetobacter baumannii [20] = test: Potentiation of Clarithromycin antibacterial activity against Acinetobacter baumannii AB5075 assessed as fold reduction in clarithromycin MIC at 10 uM incubated for 16 hrs by broth microdilution method; assay type: functional; method in brief: as §1
Acinetobacter baumannii [21] = test: Potentiation of Clarithromycin antibacterial activity against Acinetobacter baumannii AB5075 assessed as fold reduction in clarithromycin MIC at 30 uM incubated for 16 hrs by broth microdilution method; assay type: functional; method in brief: as §1
Acinetobacter baumannii [22] = test: Potentiation of rifampicin antibacterial activity against Acinetobacter baumannii AB5075 assessed as rifampicin MIC at 10 uM incubated for 16 hrs by broth microdilution method; assay type: functional
Acinetobacter baumannii [23] = test: Potentiation of Azithromycin antibacterial activity against Acinetobacter baumannii AB5075 assessed as azithromycin MIC at 30 uM incubated for 16 hrs by broth microdilution method; assay type: functional
Acinetobacter baumannii [24] = test: Potentiation of Azithromycin antibacterial activity against Acinetobacter baumannii AB5075 assessed as azithromycin MIC at 7.5 uM incubated for 16 hrs by broth microdilution method; assay type: functional
Acinetobacter baumannii [25] = test: Potentiation of Clarithromycin antibacterial activity against Acinetobacter baumannii AB4498 assessed as clarithromycin MIC at 10 uM incubated for 16 hrs by broth microdilution method; assay type: functional
Acinetobacter baumannii [26] = test: Potentiation of erythromycin antibacterial activity against Acinetobacter baumannii AB5075 assessed as erythromycin MIC at 10 uM incubated for 16 hrs by broth microdilution method; assay type: functional
Acinetobacter baumannii [27] = test: Potentiation of Clarithromycin antibacterial activity against Acinetobacter baumannii AB5075 assessed as clarithromycin MIC at 1.5 uM incubated for 16 hrs by broth microdilution method; assay type: functional; method in brief: as §1
Acinetobacter baumannii [28] = test: Potentiation of rifampicin antibacterial activity against Acinetobacter baumannii AB5075 assessed as fold reduction in rifampicin MIC at 10 uM incubated for 16 hrs by broth microdilution method; assay type: functional
Acinetobacter baumannii [29] = test: Potentiation of erythromycin antibacterial activity against Acinetobacter baumannii AB5075 assessed as erythromycin MIC at 30 uM incubated for 16 hrs by broth microdilution method; assay type: functional
Acinetobacter baumannii [30] = test: Potentiation of Azithromycin antibacterial activity against Acinetobacter baumannii AB5075 assessed as azithromycin MIC at 10 uM incubated for 16 hrs by broth microdilution method; assay type: functional
Acinetobacter baumannii [31] = test: Potentiation of Clarithromycin antibacterial activity against Acinetobacter baumannii AB5075 assessed as clarithromycin MIC at 10 uM incubated for 16 hrs by broth microdilution method; assay type: functional
Acinetobacter baumannii [32] = test: Potentiation of rifampicin antibacterial activity against Acinetobacter baumannii AB5075 assessed as rifampicin MIC at 30 uM incubated for 16 hrs by broth microdilution method; assay type: functional
Acinetobacter baumannii [33] = test: Potentiation of Azithromycin antibacterial activity against Acinetobacter baumannii AB5075 assessed as azithromycin MIC at 20 uM incubated for 16 hrs by broth microdilution method; assay type: functional
Acinetobacter baumannii [34] = test: Potentiation of Clarithromycin antibacterial activity against Acinetobacter baumannii AB967 assessed as clarithromycin MIC at 10 uM incubated for 16 hrs by broth microdilution method; assay type: functional
Acinetobacter baumannii [35] = test: Potentiation of Clarithromycin antibacterial activity against Acinetobacter baumannii AB3785 assessed as clarithromycin MIC at 10 uM incubated for 16 hrs by broth microdilution method; assay type: functional
Acinetobacter baumannii [36] = test: Potentiation of Clarithromycin antibacterial activity against Acinetobacter baumannii AB5075 assessed as clarithromycin MIC at 30 uM incubated for 16 hrs by broth microdilution method; assay type: functional
Acinetobacter baumannii [37] = test: Potentiation of Clarithromycin antibacterial activity against Acinetobacter baumannii AB5075 assessed as reduction in clarithromycin MIC at 20 uM incubated for 16 hrs by broth microdilution method; assay type: functional
Acinetobacter baumannii [38] = test: Potentiation of rifampicin antibacterial activity against Acinetobacter baumannii AB5075 assessed as rifampicin MIC at 7.5 uM incubated for 16 hrs by broth microdilution method; assay type: functional; method in brief: as §2
Acinetobacter baumannii [39] = test: Potentiation of Clarithromycin antibacterial activity against Acinetobacter baumannii AB5075 assessed as clarithromycin MIC at 2.5 uM incubated for 16 hrs by broth microdilution method; assay type: functional

Compound: Nc1nc(-c2ccc(NC(=O)Nc3cc(Br)cc(Br)c3)cc2)c[nH]1
- MIC (Acinetobacter baumannii [1]): 0.25 µg/mL
- Stability [2]: 54%
- IC50 at 24 h [3]: 23.2 µg/mL (≈ 51.4 µM)
- MIC (Acinetobacter baumannii [4]): 4 µg/mL
- selectivity ratio [5]: 6.3
- fold change (FC) (Acinetobacter baumannii [6]): 8
- MIC (Acinetobacter baumannii [7]): 50 µM (≈ 22.6 µg/mL)
- Stability [8]: 89%
- MIC (Acinetobacter baumannii [9]): 0.125 µg/mL
- fold change (FC) (Acinetobacter baumannii [10]): 128
- fold change (FC) (Acinetobacter baumannii [11]): 256

Compound: Cl.Cl.Nc1nc(-c2cc(F)cc(NC(=O)Nc3cc(F)cc(-c4c[nH]c(N)n4)c3)c2)c[nH]1
- MIC (Acinetobacter baumannii [12]): 0.25 µg/mL
- MIC (Acinetobacter baumannii [13]): ≤ 0.062 µg/mL
- MIC (Acinetobacter baumannii [1]): 0.25 µg/mL
- MIC (Acinetobacter baumannii [14]): 0.007 µg/mL
- MIC (Acinetobacter baumannii [15]): ≤ 0.062 µg/mL
- MIC (Acinetobacter baumannii [16]): 1 µg/mL
- MIC (Acinetobacter baumannii [17]): 0.125 µg/mL
- Stability [2]: 86%
- fold change (FC) (Acinetobacter baumannii [18]): 16
- MIC (Acinetobacter baumannii [19]): 0.25 µg/mL
- IC50 at 24 h [3]: > 256 µg/mL
- fold change (FC) (Acinetobacter baumannii [20]): 256
- MIC (Acinetobacter baumannii [4]): 0.5 µg/mL
- fold change (FC) (Acinetobacter baumannii [21]): >=512
- MIC (Acinetobacter baumannii [22]): 0.031 µg/mL
- selectivity ratio [5]: > 353
- MIC (Acinetobacter baumannii [23]): 0.5 µg/mL
- fold change (FC) (Acinetobacter baumannii [6]): 64
- MIC (Acinetobacter baumannii [7]): > 200 µM
- Stability [8]: > 95%
- MIC (Acinetobacter baumannii [24]): 2 µg/mL
- MIC (Acinetobacter baumannii [25]): ≤ 0.062 µg/mL
- MIC (Acinetobacter baumannii [26]): 0.25 µg/mL
- fold change (FC) (Acinetobacter baumannii [10]): 128
- MIC (Acinetobacter baumannii [27]): 2 µg/mL
- fold change (FC) (Acinetobacter baumannii [28]): 32
- MIC (Acinetobacter baumannii [29]): 0.125 µg/mL
- MIC (Acinetobacter baumannii [30]): 1 µg/mL
- MIC (Acinetobacter baumannii [31]): 0.125 µg/mL
- MIC (Acinetobacter baumannii [32]): 0.003 µg/mL
- MIC (Acinetobacter baumannii [33]): 1 µg/mL
- MIC (Acinetobacter baumannii [34]): ≤ 0.062 µg/mL
- MIC (Acinetobacter baumannii [35]): ≤ 0.062 µg/mL
- MIC (Acinetobacter baumannii [36]): ≤ 0.062 µg/mL
- fold change (FC) (Acinetobacter baumannii [37]): >=512
- MIC (Acinetobacter baumannii [37]; Acinetobacter baumannii, AB5075): ≤ 0.062 µg/mL
- MIC (Acinetobacter baumannii [38]): 0.06 µg/mL
- MIC (Acinetobacter baumannii [39]): 1 µg/mL
